Measurements: ChEMBL document CHEMBL4184225, “Discovery of selective 2,4-diaminoquinazoline toll-like receptor 7 (TLR 7) agonists” (Bioorg Med Chem Lett, 2018)

Tests used:
[1] = molecular target: T1, Toll-like receptor 7 (Homo sapiens) (UniProt Q9NYK1); assay: Agonist activity at TLR7 in human PBMC assessed as suppression of HCV replicon replication in human HuH7 luc/neo cells harboring RNA encoding bicistronic expression construct comprising wild type HCV type 1b NS3-NS5B regions exposed to conditioned media from compound treated PBMCs by luciferase reporter gene assay; assay type: cell-based
T1 sequence (whole entry): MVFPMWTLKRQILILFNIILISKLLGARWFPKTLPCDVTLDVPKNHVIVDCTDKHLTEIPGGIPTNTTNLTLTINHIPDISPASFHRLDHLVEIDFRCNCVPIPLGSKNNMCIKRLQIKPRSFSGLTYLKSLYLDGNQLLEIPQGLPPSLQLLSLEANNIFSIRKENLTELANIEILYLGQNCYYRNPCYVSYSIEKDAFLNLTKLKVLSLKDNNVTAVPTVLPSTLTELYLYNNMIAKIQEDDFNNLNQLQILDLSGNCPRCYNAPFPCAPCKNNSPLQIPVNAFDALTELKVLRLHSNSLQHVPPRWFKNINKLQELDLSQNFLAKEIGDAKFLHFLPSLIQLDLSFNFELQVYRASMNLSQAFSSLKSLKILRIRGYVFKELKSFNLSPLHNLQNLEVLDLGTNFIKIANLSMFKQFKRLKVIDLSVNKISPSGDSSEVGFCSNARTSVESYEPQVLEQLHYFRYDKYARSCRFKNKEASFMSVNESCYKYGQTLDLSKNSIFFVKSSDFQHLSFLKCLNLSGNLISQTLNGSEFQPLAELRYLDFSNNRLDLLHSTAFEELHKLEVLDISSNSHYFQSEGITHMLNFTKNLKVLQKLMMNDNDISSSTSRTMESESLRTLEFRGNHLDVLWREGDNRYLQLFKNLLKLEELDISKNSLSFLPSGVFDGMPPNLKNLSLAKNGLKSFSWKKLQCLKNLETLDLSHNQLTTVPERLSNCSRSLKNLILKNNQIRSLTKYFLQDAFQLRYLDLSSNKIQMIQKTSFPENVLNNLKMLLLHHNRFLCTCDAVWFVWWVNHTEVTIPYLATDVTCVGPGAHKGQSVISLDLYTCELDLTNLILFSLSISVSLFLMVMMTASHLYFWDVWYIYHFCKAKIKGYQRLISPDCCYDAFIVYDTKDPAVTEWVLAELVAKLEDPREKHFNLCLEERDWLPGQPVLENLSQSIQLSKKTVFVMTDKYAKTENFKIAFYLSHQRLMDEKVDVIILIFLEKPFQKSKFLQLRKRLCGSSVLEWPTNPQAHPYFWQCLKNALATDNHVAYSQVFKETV
Summary of the method: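 PBMCs from buffy coats of at least two donors (Ficoll), in RPMI with 10% human AB serum, 2 x 10^5 cells/well, incubated overnight with compound. Supernatant transferred onto Huh7-luc/neo replicon cells plated the day before (2.2 x 10^3/well). Luciferase read after 24 h. EC50 is the concentration applied to PBMCs giving 50% luciferase reduction. Recombinant IFN-α2a standard.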

[2] = Cytotoxic activity against HEK293 cells assessed as reduction in cell viability incubated for 6 hrs; assay type: cell-based; conditions: human
Summary of the method: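 HEK293 cells transfected with the CMV-TLR7 construct alone, treated with a compound dilution series for 6 h at 37°C, 5% CO₂. Viability read by ATP luminescence. Reported as CC50.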

[3] = molecular target: T1, Toll-like receptor 7 (Homo sapiens); assay: Agonist activity at human TLR7 expressed in HEK293 cells assessed as induction of receptor activation incubated for 6 hrs by NF-kappaB-luciferase reporter gene assay; assay type: cell-based
Summary of the method: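 HEK293 cells transiently transfected overnight with CMV-TLR7 (wild type or dLRR2 mutant) plus NFκB-luc plasmids. Seeded at 1.67 x 10^5 cells/mL onto compound in 4% DMSO (stock), 6 h at 37°C, 5% CO2, luciferase readout. Quadruplicate dose-response. LEC is the concentration giving an effect at least two-fold above assay SD. Values averaged over independent experiments where repeated.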

[4] = molecular target: T2, Toll-like receptor 8 (Homo sapiens, UniProt Q9NR97); assay: Agonist activity at human TLR8 expressed in HEK293 cells assessed as induction of receptor activation incubated for 6 hrs by NF-kappaB-luciferase reporter gene assay; assay type: cell-based; conditions: hek293, 6 h
T2 sequence (Q9NR97 whole entry): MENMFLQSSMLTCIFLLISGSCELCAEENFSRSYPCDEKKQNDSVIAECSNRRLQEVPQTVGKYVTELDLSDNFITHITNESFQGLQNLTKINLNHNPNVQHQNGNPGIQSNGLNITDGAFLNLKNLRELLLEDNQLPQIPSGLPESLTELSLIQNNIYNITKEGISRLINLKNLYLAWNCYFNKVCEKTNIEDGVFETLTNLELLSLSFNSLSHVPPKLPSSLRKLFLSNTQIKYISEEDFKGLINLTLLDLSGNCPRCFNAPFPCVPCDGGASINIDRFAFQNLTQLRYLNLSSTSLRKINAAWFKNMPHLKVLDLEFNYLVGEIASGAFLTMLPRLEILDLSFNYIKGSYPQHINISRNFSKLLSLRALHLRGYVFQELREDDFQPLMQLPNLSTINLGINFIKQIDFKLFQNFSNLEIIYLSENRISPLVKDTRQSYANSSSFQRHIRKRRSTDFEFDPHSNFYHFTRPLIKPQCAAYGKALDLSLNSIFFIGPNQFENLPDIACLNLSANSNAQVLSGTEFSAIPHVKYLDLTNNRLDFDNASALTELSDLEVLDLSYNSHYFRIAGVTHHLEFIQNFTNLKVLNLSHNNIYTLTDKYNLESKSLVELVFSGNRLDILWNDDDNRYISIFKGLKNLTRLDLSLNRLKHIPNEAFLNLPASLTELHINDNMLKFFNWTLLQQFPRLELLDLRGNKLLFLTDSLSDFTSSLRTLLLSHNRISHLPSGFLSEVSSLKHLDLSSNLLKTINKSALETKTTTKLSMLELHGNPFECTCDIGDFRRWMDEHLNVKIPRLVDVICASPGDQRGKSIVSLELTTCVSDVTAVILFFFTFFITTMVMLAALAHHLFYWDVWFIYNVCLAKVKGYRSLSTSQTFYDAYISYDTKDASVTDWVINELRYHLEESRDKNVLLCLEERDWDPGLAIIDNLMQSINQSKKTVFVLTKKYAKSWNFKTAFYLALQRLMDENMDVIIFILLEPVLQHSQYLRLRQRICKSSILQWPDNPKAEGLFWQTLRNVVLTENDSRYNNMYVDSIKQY
Summary of the method: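 HEK293 cells transiently transfected overnight at 37°C with CMV-TLR8 plasmid (wild type or dLRR2 mutant) plus NFκB-luc reporter, then exposed to compound for 6 h at 37°C, 5% CO₂. Luciferase read-out. Quadruplicate dose-response. LEC is the concentration giving an effect at least two-fold above the assay SD, averaged over two or more independent experiments.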

[5] = Metabolic stability in mouse liver microsomes assessed as drug metabolism after 15 mins at 1 uM; assay type: ADME, microsome; conditions: read-out: Drug metabolism
Summary of the method: (§1)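 Compound at 1µM incubated with liver microsomes of the stated species. Percent of compound metabolized after 15 min.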

[6] = Metabolic stability in human liver microsomes assessed as drug metabolism after 15 mins at 1 uM; assay type: ADME, microsome; conditions: read-out: Drug metabolism; summary of the method: as §1

Row | SMILES | MEC [1] [µM] | CC50 at 6 h [2] [µM] | MEC [3] [µM] | MEC [4] [µM] | metabolised at 0.25 h, 1 µM [5] [%] | metabolised at 0.25 h, 1 µM [6] [%]
1 | CCCCNc1nc(N)nc2ccc(CCc3ccccn3)cc12 | 0.04 | > 18 | 0.1 | 0.3 |  | 
2 | CCCCNc1nc(N)nc2ccc(C(C)=O)cc12 | 2.39 | > 18 | 6.1 | 1.9 |  | 
3 | CCCCNc1nc(N)nc2cccc(C)c12 | 0.32 | > 25 | 0.5 | 0.3 | 100 | 96
4 | CCCCNc1nc(N)nc2cccc(C(=O)N[C@@H](C)c3ccccc3OC)c12 | 0.14 | > 25 | 0.28 | > 25 | 99 | 99
5 | CCCCCNc1nc(N)nc2ccccc12 | 0.04 | > 25 | 0.06 | 0.1 |  | 
6 | CCCCNc1nc(N)nc2ccc(C(C)O)cc12 (stereo not given) | 8.49 | > 18 | 12 | 5.8 |  | 
7 | CCCCNc1nc(N)nc2cc(F)c(F)cc12 | 0.26 | > 18 | 1.8 | 0.1 |  | 
8 | CCCCNc1nc(N)nc2cc(CN(C)C)ccc12 | 0.04 | > 18 | 0.2 | 0.04 |  | 
9 | CCCCNc1nc(N)nc2ccc(OC)cc12 | 2.44 | > 18 | 5.6 | 1.8 |  | 
10 | CCCCNc1nc(N)nc2cccc(C(=O)N[C@@H](C)c3cccc(OC)c3)c12 | 0.5 | > 25 | 0.37 | > 25 | 96 | 97
11 | CCCC(C)Nc1nc(N)nc2ccccc12 (stereo not given) | 0.1 | > 25 | 0.71 | 0.17 |  | 
12 | CCNc1nc(N)nc2ccccc12 | 2.27 | > 25 | 3.07 | 0.77 |  | 
13 | CCCCNc1nc(N)nc2ccc(C#N)cc12 | 13.2 | > 18 | > 25 | 7.1 |  | 
14 | CCCCNc1nc(N)nc2c(F)cccc12 | 0.07 | > 18 | 0.2 | 0.3 |  | 
15 | CCCCNc1nc(N)nc2cccc(CC3CCCC3)c12 | 0.09 | > 25 | 0.12 | > 25 |  | 
16 | CCCCNc1nc(N)nc2ccc(F)cc12 | 0.11 | > 18 | 0.3 | 0.1 |  | 
17 | CCCCNc1nc(N)nc2ccc(CO)cc12 | 0.14 | > 18 | 0.9 | 0.2 |  | 

Row | SMILES | MEC [1] [µM] | CC50 at 6 h [2] [µM] | MEC [3] [µM] | MEC [4] [µM] | metabolised at 0.25 h, 1 µM [5] [%] | metabolised at 0.25 h, 1 µM [6] [%]
18 | CCCCNc1nc(N)nc2cc(OC)c(OC)cc12 | 2.05 | > 18 | 10 | 1.1 |  | 
19 | CCCCNc1nc(N)nc2ccc(CCc3ccc(N(C)C)cc3)cc12 | 0.15 | > 18 | 0.2 | 0.5 |  | 
20 | CCCCNc1nc(N)nc2cccc(Cl)c12 | 0.17 | > 25 | 1 |  | 88 | 99
21 | CCCCNc1nc(N)nc2cc(OC)ccc12 | 0.15 | > 18 | 0.9 | 0.3 |  | 
22 | COCCCNc1nc(N)nc2ccccc12 | 0.04 | > 25 | 0.46 | 0.01 |  | 
23 | CCCCNc1nc(N)nc2cccc(OC)c12 | 0.1 | > 25 | 0.4 | 0.1 | 100 | 98
24 | CCCCNc1nc(N)nc2cccc(CCc3ccccc3)c12 | 0.27 | > 25 | 0.13 | 0.47 | 97 | 24
25 | CCCNc1nc(N)nc2ccccc12 | 0.67 | > 25 | 1.07 | 0.93 |  | 
26 | CCCCNc1nc(N)ncc1OCC | 1.43 | > 25 | 4.7 | 1.1 |  | 
27 | CCCCNc1nc(N)nc2cccc(OCCOC)c12 | 0.12 | > 25 | 0.1 | 0.2 | 98 | 59
28 | CC(C)CCNc1nc(N)nc2ccccc12 | 1.5 | > 25 | > 25 | 2.11 |  | 
29 | CNc1nc(N)nc2ccccc12 | 8.88 | > 25 | 18.7 | 6.87 |  | 
30 | CCCCNc1nc(N)nc2cccc(C(=O)N(C)C(C)C)c12 | 1.92 | > 25 | 5.62 | > 25 |  | 
31 | CCCCNc1nc(N)nc2cc(C(=O)N(C)C)ccc12 | 0.06 | > 18 | 0.1 | 0.5 |  | 
32 | CCCCNc1nc(N)nc2cc(C(N)=O)ccc12 | 0.15 | > 18 | 0.4 | 2 |  | 
33 | CCCCNc1nc(N)nc2cc(CO)ccc12 | 0.05 | > 18 | 0.1 | 0.1 |  | 
